Compound activity as filed in PubChem.
This is a sample that favours compounds with a hit; in the whole collection about 3% have one here.
UCH37 inh: inhibitors of human UCH37 deubiquitinase, primary screen, biochemical, Ub-AMC cleavage, fluorescence | purified proteasome/UCH37 | AID 588478, 2011 | actives 0.33% (n = 330,000) | Ubiquitin carboxyl-terminal hydrolase isozyme L5 (Homo sapiens), Q9Y5K5 | inhibition, % (no concentration beside the values);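 active = mean inhibition over replicate wells above about 20%, limit read from the data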;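 note: 0% = compound-free wells with enzyme and 100% = wells lacking proteasome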
Target sequence (Q9Y5K5 whole entry, looked up): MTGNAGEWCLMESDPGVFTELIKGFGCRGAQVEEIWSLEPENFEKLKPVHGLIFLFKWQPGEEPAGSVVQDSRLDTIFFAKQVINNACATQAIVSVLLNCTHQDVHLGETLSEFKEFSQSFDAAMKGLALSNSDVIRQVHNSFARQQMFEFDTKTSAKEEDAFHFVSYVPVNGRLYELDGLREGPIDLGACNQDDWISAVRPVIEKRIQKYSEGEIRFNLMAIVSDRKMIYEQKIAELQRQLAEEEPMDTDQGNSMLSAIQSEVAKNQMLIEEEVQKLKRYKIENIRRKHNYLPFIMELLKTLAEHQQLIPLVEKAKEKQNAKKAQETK
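Material: Human UCH37 enzyme supplied as purified proteasome complex | Schedule: 30 min preincubation with enzyme, 25 min cleavage at room temperature | Detection: AMC fluorescence 355/460 nm | Measure: % inhibition of Ub-AMC cleavage fluorescence | Controls: Wells without proteasome as full block, compound-free enzyme plus substrate as uninhibited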
UBC13 inh: UBC13 polyubiquitin chain formation inhibitors, primary screen, biochemical, TR-FRET, uHTS; Ubiquitin-conjugating enzyme E2 N (Homo sapiens), P61088; inhibition, % at 20 µM; actives 0.47% (n = 330,000); AID 485273, 2010; in the data active = inhibition above about 45%, passing the limit was not always enough
Target sequence (P61088 whole entry, looked up): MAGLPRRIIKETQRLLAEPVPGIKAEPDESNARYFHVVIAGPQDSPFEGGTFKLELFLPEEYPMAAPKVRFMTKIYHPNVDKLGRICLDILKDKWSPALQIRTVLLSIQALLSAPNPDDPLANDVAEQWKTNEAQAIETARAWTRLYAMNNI
MEKK3 PB1 HTS: modulators of MEKK3-MEK5 PB1 binding, primary screen, biochemical, wildtype MEKK3, multiplex bead flow cytometry, Alexa488-MEK5; Mitogen-activated protein kinase kinase kinase 3 (Homo sapiens), Q99759; bead-based flow cytometry, Alexa488-MEK5 binding to MEKK3; actives lie on both sides; 0 = blocked by unlabeled MEK5, 100 = vehicle; binding response (% of control), % at 10 µM; actives 1.4% (n = 290,000); AID 1529, 2009;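 active = binding response more than 3 SD above or below the average of its plate-row segment, actives on both sides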;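 note: Alexa488 bead fluorescence after subtracting the streptavidin-only scavenger bead signal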
Apaf-1 inh: inhibitors of human Apaf-1 apoptosome, primary screen, biochemical, DEVD-Rh110 fluorescence, uHTS; inhibition, % at 20 µM; reconstituted apoptosome caspase-3 activity; actives 0.71% (n = 330,000); Apoptotic protease-activating factor 1 (Homo sapiens), O14727; active = inhibition of at least 40% at 20 µM;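 note: plate controls were DMSO wells for no effect and DEVD-CHO caspase inhibitor wells for full effect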
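Assay system – apoptosome proteins · Medium – Hepes buffer, pH 7.5 · Also added – cytochrome c with DEVD-Rh110 · Timing – 30 min compound preincubation, 50 min activation, room temperature · Detection – Rh110 fluorescence, excitation 480 nm, emission 540 nm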
MEKK2 WT-MEK5: modulators of MEK5 binding to wildtype MEKK2, primary screen, biochemical, multiplex bead flow cytometry, Alexa488-MEK5. Mitogen-activated protein kinase kinase kinase 2 (Homo sapiens), Q9Y2U5. Alexa488-MEK5 binding to MEKK2 WT; actives lie on both sides. binding response (% of control), % at 10 µM. actives 1.1% (n = 290,000). AID 1531, 2009; in the data active = binding response below about 67% or above about 130%
MEKK2mut PB1 HTS: MEK5 binding signal on mutant MEKK2 PB1, primary screen, biochemical, multiplex bead flow cytometry, Alexa488-MEK5. Alexa488-MEK5 binding to MEKK2 mutant. percent response, % at 10 µM. actives 0.35% (n = 290,000). AID 1530, 2009; in the data active = percent response above about 24%, passing the limit was not always enough
Casp3 counter: CASP3 inhibitor validation, counterassay for project on UBE2N polyubiquitination blockers, biochemical, one dose. Recombinant caspase-3, Caspase-Glo 3/7 luminescence, 60 min. shares compounds with UBC13 inh. actives 4% (n = 1,400). inhibition, % at 20 µM. AID 488856, 2010;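 active = mean inhibition across replicates above about 26%, limit read from the data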;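 note: plate controls were DMSO with caspase-3 for no effect and DMSO wells lacking enzyme for full effect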
UBC13 conf: UBC13 polyubiquitination inhibitors, single-point retest, confirmation, biochemical, TR-FRET, single concentration. shares compounds with UBC13 inh. inhibition, % at 10 µM. actives 68% (n = 1,400); in the data active = inhibition above about 45%
Apaf-1 inh conf2: Apaf-1 inhibitors, single-dose retest, confirmation, biochemical, fluorescence, DEVD-Rh110, 20 µM | shares compounds with Apaf-1 inh | reconstituted apoptosome, caspase-3 DEVD-Rh110 fluorescence | inhibition, % at 20 µM | actives 25% (n = 1,800) | AID 504614, 2011;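 active = mean inhibition of at least 40% at 20 µM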;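 note: plate controls were DMSO wells for no effect and DEVD-CHO caspase inhibitor control wells for full effect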
Rh110 interf inh: Rh110 fluorescence interference by putative Apaf-1 inhibitors, confirmation, artefact control for Apaf-1 inhibitor project, biochemical, 20 µM | 1,800 tested, under 10 active | shares compounds with Apaf-1 inh | activation (fluorescence interference), % at 20 µM | quenched caspase reaction;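 active = signal rise of 40% or more at 20 µM, treated as a fluorescence artifact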
Fluor interf inh: fluorescence interference of Apaf-1 inhibitor hits, dose response, artefact control for Apaf-1 inhibitor project | shares compounds with Apaf-1 inh | fluorescence interference counterscreen, Apaf-1 assay format | IC50, µM | 460 tested, under 10 active; call rule not given here
An asterisk follows results filed as active; ? = inconclusive; . = not tested or not shown.

SMILES | UCH37 inh | UBC13 inh | MEKK3 PB1 HTS | Apaf-1 inh | MEKK2 WT-MEK5 | MEKK2mut PB1 HTS | Apaf-1 inh conf2 | Rh110 interf inh | Fluor interf inh | others
CCOC(=O)c1nn(-c2ccccc2)c(=O)cc1OCC(=O)Nc1cc(C)ccc1OC | -4 | 48* | . | -57 | . | . | . | . | . | Casp3 counter=-5;UBC13 conf=?
CCOc1ccc(N2CC(C(=O)NCCC3=CCCCC3)CC2=O)cc1 (stereo not given) | 4 | 0 | 102 | -9 | 102 | 2 | . | . | .
COc1cccc(CN2CCC(n3nccc3NC(=O)CCOc3ccccc3)CC2)c1 | 7 | 9 | 104 | 1 | 117 | 9 | . | . | .
CCc1c(Cl)nc(N)nc1Nc1ccccc1C | -2 | . | . | . | . | . | . | . | .
CC(=O)Nc1c(S(=O)(=O)c2ccccc2)c2nc3ccccc3nc2n1Cc1ccccc1 | -133 | 3 | 103 | 60* | 103 | 5 | 10 | -7 | .
CC1=NN(c2ccc(C)cc2C)C(=O)C1C(c1cccc(O)c1)C1C(=O)N(c2ccc(C)cc2C)N=C1C (stereo not given) | -1 | -30 | 97 | 85* | 97 | -1 | 27 | -2 | .
Cc1ccc(C(=O)N/C(=C\c2cccs2)C(=O)NCCc2c[nH]c3ccccc23)cc1C | 5 | -12 | 100 | 19 | 98 | 1 | . | . | .
C#CCOCCOCCOCCNc1nc(N2CCN(C(=O)[C@H]([C@@H](C)CC)n3cc(CCCCN)nn3)CC2)nc(N2CCN(C(=O)[C@H]([C@@H](C)CC)n3cc(CCCN=C(N)N)nn3)CC2)n1 | -4 | 53* | . | 46* | . | . | 3 | 5 | . | Casp3 counter=-2;UBC13 conf=48*
Oc1cccc2c(NC(=S)Nc3ccc(OC(F)F)cc3)cccc12 | 1 | -8 | 103 | 65* | 103 | 0 | 18 | 10 | .
COC(=O)c1ccccc1S(=O)(=O)N1CCC(C(=O)N2CCC2)CC1 | 6 | 79* | . | 55* | . | . | 27 | -1 | . | Casp3 counter=0;UBC13 conf=64*
C#CCOCCOCCOCCNc1nc(N2CCN(C(=O)CCCCCCCCCCNC(=O)Cn3cc(CCCCCN)nn3)CC2)nc(N2CCN(C(=O)CCCCCCCCCCNC(=O)[C@H]([C@@H](C)CC)n3cc(CCCCCN)nn3)CC2)n1 | . | 124* | . | 74* | . | . | 58* | 5 | >100 | Casp3 counter=-2;UBC13 conf=123*
COc1ccccc1NCC(O)Cn1c2ccccc2c2ccccc21 (stereo not given) | -5 | 8 | 99 | 7 | 99 | -2 | . | . | .
CCOc1cccc(N(C(=O)C2COc3ccccc3O2)C(C(=O)NC2CCCCC2)c2ccc(O)cc2)c1 (stereo not given) | -1 | 3 | 96 | 47* | 92 | -2 | 11 | 1 | .
COc1ccc(Br)cc1CNC(=O)CCc1nc(-c2ccc(C)cc2)no1 | 0 | -8 | 108 | 14 | 111 | 18 | . | . | .
